Results on 12 compounds are retold here after ChEMBL document CHEMBL1125931, “Fluorescent markers for hypoxic cells: a study of nitroaromatic compounds, with fluorescent heterocyclic side chains, that undergo bioreductive binding” (J Med Chem, 1991).

The nature of test [1]: Binding of fluorescence moiety to oxic cells measured in flow cytometry assay at conc of 10e-4 M. It is filed as functional, Cricetulus griseus. The method, boiled down: (§1)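 V79 379A Chinese hamster cells (suspension culture, MEM with 7.5% fetal calf serum) incubated at 37 °C with 10^-4 M drug under aerobic or hypoxic gassing (air or N2, each + 5% CO2); DMSO final ≤1%. Flow cytometry after 6 h: excitation 365 nm, emission >390 or 410 nm; naphthalimides excited 458 nm, emission 510–560 nm. Mean fluorescence, arbitrary units, normalized for PMT gain and laser power.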
Background: A flow cytometer gives signals particle by particle.

Test [2] is described as follows: Binding of fluorescence moiety to hypoxic cells measured in flow cytometry assay at conc of 10e-4 M. In kind it is functional, Cricetulus griseus. The method, boiled down:
as §1

A short description of test [3]: Cellular content after 4 hr incubation with compound under aerobic condition at 37 C. It is filed as functional. The note with it: Cricetulus griseus. The method, boiled down: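 Aerobic V79 Chinese hamster cells exposed to 10^-4 M extracellular drug for 4 h at 37 °C, then washed with PBS. Cell content measured by HPLC with an acetonitrile gradient, 50–75% over 10 min with 390 nm detection or 30–50% with 340 nm detection depending on compound. Reported as fmol per cell; about 0.1 fmol/cell corresponds to equilibration with the extracellular space.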

As to `COc1ccc2cc(C(=O)NCCN(CCO)CC(O)Cn3ccnc3[N+](=O)[O-])c(=O)oc2c1` (centres undefined), the “Fluorescence Intensity” value in test [1] is on record as 24; in test [2] it was 412.

Take `COc1cc2cc(Cn3ccnc3[N+](=O)[O-])c(=O)oc2cc1OC`: the “Fluorescence Intensity” value is listed as 238 in test [1] and 1149 in test [2].

As to `Nc1ccc2c3c(cccc13)C(=O)N(CCCCCn1ccnc1[N+](=O)[O-])C2=O`, the Uptake in test [3] was 93 fmol/cell. The results for the “Fluorescence Intensity” value in test [1] and in test [2] were 42 and 235, respectively.

Consider `O=C(CNCCCN(CCO)CCO)Nc1ccc2c3c(cccc13)C(=O)N(CCCn1ccnc1[N+](=O)[O-])C2=O`, for which, in test [3], the Uptake is less than 0.005 fmol/cell. For the same compound, the “Fluorescence Intensity” value in test [1] worked out at 13; in test [2] it was 24.

As for `COc1ccc2cc(Cn3ccnc3[N+](=O)[O-])c(=O)oc2c1`, the entries for the “Fluorescence Intensity” value in test [1] and in test [2] were 85 and 203, respectively.

Take `Nc1ccc2c3c(cccc13)C(=O)N(CCCCCCCCCn1ccnc1[N+](=O)[O-])C2=O`: in test [3], the Uptake stood at 105 fmol/cell. Further, the “Fluorescence Intensity” value amounted to 78 in test [1] and 263 in test [2].

As to `CC(=O)Nc1ccc2c3c(cccc13)C(=O)N(CCCn1ccnc1[N+](=O)[O-])C2=O`, the Uptake in test [3] is 0.04 fmol/cell. For the same compound, the “Fluorescence Intensity” value in test [1] was determined as 12; in test [2], 37.

With `COc1cc2oc(=O)cc(Cn3ccnc3[N+](=O)[O-])c2cc1OC`, the “Fluorescence Intensity” value in test [1] is given as 64; in test [2] it was 1461.

`Br.COc1ccc2c(CSCCN)cc(=O)oc2c1`: the “Fluorescence Intensity” value is reported as 19 in test [1] and 77 in test [2].

For `Nc1ccc2c3c(cccc13)C(=O)N(CCCn1ccnc1[N+](=O)[O-])C2=O`, in test [3], the Uptake was found to be 98 fmol/cell. The “Fluorescence Intensity” value stood at 17 in test [1] and 335 in test [2].

Turning to `COc1ccc2c(Cn3ccnc3[N+](=O)[O-])cc(=O)oc2c1`, the “Fluorescence Intensity” value turned out to be 24 in test [1] and 361 in test [2].

In the case of `COc1cc2nc(N3CCN(CC(O)Cn4ccnc4[N+](=O)[O-])CC3)nc(N)c2cc1OC` (centres undefined), the “Fluorescence Intensity” value in test [1] is 39; in test [2], 85.
